Data: ChEMBL document CHEMBL2434913 (Bioorg Med Chem Lett, 2013)
pIC50: −log10 of the molar value.

Key:
[1] = target: T1, Prostaglandin G/H synthase 2 (Mus musculus, UniProt Q05769); assay: Inhibition of purified mouse COX-2 assessed as inhibition of PGE2-G/PGD2-G formation preincubated for 3 mins before 2-AG substrate addition measured after 30 seconds by LC-MS-MS method
T1 sequence (Q05769 whole entry): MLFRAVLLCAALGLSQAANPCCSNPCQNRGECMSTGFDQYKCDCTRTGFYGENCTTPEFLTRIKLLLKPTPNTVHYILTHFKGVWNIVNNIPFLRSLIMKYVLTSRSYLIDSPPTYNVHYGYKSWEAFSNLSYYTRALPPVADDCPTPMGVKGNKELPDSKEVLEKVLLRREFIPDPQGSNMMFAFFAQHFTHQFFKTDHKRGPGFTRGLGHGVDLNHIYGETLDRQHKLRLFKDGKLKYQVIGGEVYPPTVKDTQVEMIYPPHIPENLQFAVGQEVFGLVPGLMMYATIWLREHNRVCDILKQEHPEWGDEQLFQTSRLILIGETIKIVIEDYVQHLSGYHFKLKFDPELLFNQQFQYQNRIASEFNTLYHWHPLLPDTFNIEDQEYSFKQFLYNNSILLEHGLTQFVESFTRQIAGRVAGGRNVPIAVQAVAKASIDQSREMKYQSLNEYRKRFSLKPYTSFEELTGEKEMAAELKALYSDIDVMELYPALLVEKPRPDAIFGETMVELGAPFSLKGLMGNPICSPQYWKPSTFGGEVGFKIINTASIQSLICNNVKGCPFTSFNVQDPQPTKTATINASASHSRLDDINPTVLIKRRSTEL

[2] = target: T2, Prostaglandin G/H synthase 2 (Mus musculus) (UniProt Q05769); assay: Inhibition of purified mouse COX-2 assessed as inhibition of PGE2-G/PGD2-G formation preincubated at 10 uM for 3 mins before 2-AG substrate addition measured after 30 seconds by LC-MS-MS method
T2 sequence (whole entry): T1 sequence (Q05769 whole entry)
How it was run: (§1)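 Purified murine COX-2 (50 nM) preincubated 3 min with test agent at 10 µM in DMSO, alongside a solvent control. Then 2-AG or AA added at 5 µM, 37 °C, for 30 s. Read-out is percent inhibition of substrate oxygenation versus control. Mean ± SD, n = 6.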

[3] = target: T2, Prostaglandin G/H synthase 2 (Mus musculus); assay: Inhibition of purified mouse COX-2 assessed as inhibition of PGE2/PGD2 formation preincubated at 10 uM for 3 mins before arachidonic acid substrate addition measured after 30 seconds by LC-MS-MS method; how it was run: as §1
[4] = target: T1, Prostaglandin G/H synthase 2; assay: Inhibition of purified mouse COX-2 assessed as inhibition of PGE2/PGD2 formation preincubated for 3 mins before arachidonic acid substrate addition measured after 30 seconds by LC-MS-MS method

Row | SMILES | pIC50 [1] | inhibition [2] [%] | inhibition [3] [%] | pIC50 [4]
1 | O=C(O)Cc1ccccc1Nc1ccccc1Cl | 5.41 |  |  | 
2 | O=C(O)Cc1ccccc1Nc1ccccc1F |  | 25 | 0 | 
3 | Cc1ccc(Nc2ccccc2Cl)c(CC(=O)O)c1 | 7.22 |  | 0 | 
4 | Cc1ccc(Nc2c(F)cccc2F)c(CC(=O)O)c1 | 6.00 |  | 0 | 
5 | O=C(O)Cc1ccccc1Nc1c(Cl)cc(Br)cc1Cl | 7.22 |  | 55 | 6.85
6 | Cc1ccc(Nc2ccccc2)c(CC(=O)O)c1 |  | 0 | 10 | 
7 | Cc1ccc(Nc2c(C)cccc2F)c(CC(=O)O)c1 |  | 0 | 0 | 
8 | O=C(O)Cc1ccccc1Nc1c(F)cccc1Cl | 7.40 |  |  | 

Now from value to compound:

Row | pIC50 [1] | inhibition [2] [%] | inhibition [3] [%] | pIC50 [4] | SMILES
9 | 7.15 |  | 32 |  | Cc1ccc(Nc2c(Cl)cc(Cl)cc2Cl)c(CC(=O)O)c1
10 | 5.74 |  | 0 |  | Cc1ccc(Nc2ccccc2F)c(CC(=O)O)c1
11 | 7.52 |  | 60 | 6.70 | Cc1ccc(Nc2c(Cl)cccc2Cl)c(CC(=O)O)c1
12 | 5.92 |  |  |  | O=C(O)Cc1ccccc1Nc1c(F)cccc1F
13 |  | 15 | 0 |  | Cc1cccc(F)c1Nc1ccccc1CC(=O)O
